The source made the active and inactive calls. The rule behind the calls is not given here.
Assays:
Rattus norvegicus [1] = species: Rattus norvegicus; experiment: CNS activity in rat assessed as gross behaviour; format: ADME, organism-based; details: in vivo
Rattus norvegicus [2] = experiment: Antifertility activity in rat at 5 mg/day administered for 7 days; format: functional, organism-based
Method in brief: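 Rat antifertility test: 5 mg/rat/day given for 7 days to two female rats.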

SMILES | Activity (Rattus norvegicus [1]) | Activity (Rattus norvegicus [2])
COc1cccc(N2CCC(=O)N2CCCC(=O)c2ccc(F)cc2)c1 | Non-toxic | inactive
O=C1CCN(c2cccc(Cl)c2)N1 | Non-toxic | inactive
COc1cccc(N2CCC(=O)N2)c1 | Non-toxic | inactive
COc1cccc(N2CCC(=O)N2CCCC(O)c2ccc(F)cc2)c1 (stereo not drawn) | Non-toxic | inactive
CCOC(=O)COC1=NN(c2cccc(Cl)c2)CC1 | Non-toxic | inactive
O=C1CCN(c2cccc(C(F)(F)F)c2)N1 | Non-toxic | inactive
CCCCOc1cccc(N2CCC(=O)N2)c1 | Non-toxic | inactive
CCOC(=O)CCCCCOC1=NN(c2cccc(OC)c2)CC1 | Non-toxic | inactive
CCOC(=O)COC1=NN(c2cccc(C(F)(F)F)c2)CC1 | Non-toxic | inactive

Reference: ChEMBL document CHEMBL3271975, “Synthesis and biological activity of a series of 1-aryl-3-pyrazolidinones” (J Med Chem, 1976)
